For assay [1], the target named is T1, Oxysterols receptor LXR-alpha (Homo sapiens) (UniProt Q13133).
T1 sequence (whole entry): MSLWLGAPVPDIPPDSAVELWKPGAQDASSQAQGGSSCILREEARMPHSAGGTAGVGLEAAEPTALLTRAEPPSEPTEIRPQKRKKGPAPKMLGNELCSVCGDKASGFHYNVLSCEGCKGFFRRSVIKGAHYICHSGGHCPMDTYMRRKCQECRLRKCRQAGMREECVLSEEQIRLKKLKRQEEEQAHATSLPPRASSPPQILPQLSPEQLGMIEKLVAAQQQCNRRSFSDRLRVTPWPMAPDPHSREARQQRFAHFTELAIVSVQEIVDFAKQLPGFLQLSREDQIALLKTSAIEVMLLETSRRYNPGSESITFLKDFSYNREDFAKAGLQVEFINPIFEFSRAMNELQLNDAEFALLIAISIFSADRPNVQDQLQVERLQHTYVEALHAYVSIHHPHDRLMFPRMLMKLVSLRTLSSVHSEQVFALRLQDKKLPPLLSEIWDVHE
The assay is described as follows: Transactivation of Gal4-fused LXRalpha LBD (unknown origin) expressed in HepG2 cells at 10 uM after 18 hrs by dual-glo luciferase assay. It counts as cell-based.

Assay [2] has as its target T2, Oxysterols receptor LXR-beta (Homo sapiens) (UniProt P55055).
T2 sequence (whole entry): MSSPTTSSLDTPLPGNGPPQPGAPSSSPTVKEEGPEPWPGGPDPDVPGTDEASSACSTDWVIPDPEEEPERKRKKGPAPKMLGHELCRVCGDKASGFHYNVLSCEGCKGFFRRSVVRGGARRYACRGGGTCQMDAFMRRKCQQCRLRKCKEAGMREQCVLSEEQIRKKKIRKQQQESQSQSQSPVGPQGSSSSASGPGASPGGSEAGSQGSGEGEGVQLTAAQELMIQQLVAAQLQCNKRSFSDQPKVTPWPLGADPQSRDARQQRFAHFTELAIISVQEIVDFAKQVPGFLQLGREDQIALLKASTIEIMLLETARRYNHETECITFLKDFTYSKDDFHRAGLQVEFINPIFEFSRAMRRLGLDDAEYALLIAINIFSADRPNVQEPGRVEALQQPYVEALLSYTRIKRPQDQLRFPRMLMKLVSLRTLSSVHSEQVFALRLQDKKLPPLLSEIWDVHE
The assay is described as follows: Transactivation of Gal4-fused LXRbeta LBD (unknown origin) expressed in HepG2 cells at 10 uM after 18 hrs by dual-glo luciferase assay. Format: cell-based.

In assay [3] the target is T3, Peroxisome proliferator-activated receptor gamma (Homo sapiens) (UniProt P37231).
T3 sequence (whole entry): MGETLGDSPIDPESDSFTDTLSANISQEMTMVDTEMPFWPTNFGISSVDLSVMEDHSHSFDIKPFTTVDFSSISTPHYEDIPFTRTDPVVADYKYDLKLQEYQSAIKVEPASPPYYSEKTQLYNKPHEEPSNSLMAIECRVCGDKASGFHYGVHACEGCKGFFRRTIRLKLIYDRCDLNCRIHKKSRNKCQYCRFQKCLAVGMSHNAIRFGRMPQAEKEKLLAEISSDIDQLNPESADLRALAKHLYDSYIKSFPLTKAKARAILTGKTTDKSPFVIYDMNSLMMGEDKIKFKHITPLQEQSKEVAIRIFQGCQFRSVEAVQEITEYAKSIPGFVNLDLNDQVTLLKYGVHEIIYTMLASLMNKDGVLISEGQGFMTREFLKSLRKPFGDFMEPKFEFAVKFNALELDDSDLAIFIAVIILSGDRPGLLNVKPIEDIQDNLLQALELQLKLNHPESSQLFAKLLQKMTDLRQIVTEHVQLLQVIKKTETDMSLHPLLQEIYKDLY
The assay is described as follows: Transactivation of Gal4-fused PPARgamma LBD (unknown origin) expressed in HepG2 cells at 10 uM after 18 hrs by dual-glo luciferase assay. It counts as cell-based.

In assay [4] the test system is Mus musculus. As to the kind of experiment: In-vivo agonist activity at FXR in C57BL/6N N mouse assessed as upregulation of SHP mRNA level at 10 mg/kg, po dosed daily via gavage for 3 days by RT-PCR analysis. It counts as functional, organism-based. In outline: (§1)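 Mice dosed 10 mg/kg daily for 3 days, by gavage or i.p. Total liver RNA analysed by quantitative real-time PCR for SHP or BSEP mRNA, normalized to GAPDH mRNA; mean ± SEM of four mice per group.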

In assay [5] the test system is Mus musculus. As to the kind of experiment: In-vivo agonist activity at FXR in C57BL/6N N mouse assessed as upregulation of BSEP mRNA level at 10 mg/kg, po dosed daily via gavage for 3 days by RT-PCR analysis. Format: functional, organism-based. The essentials:
as §1

Assay [6] deals with Mus musculus. The assay is described as follows: Hepatoprotective activity against APAP-induced acute liver injury in C57BL/6N mouse assessed as reduction in plasma AST levels at 30 mg/kg, po administered 45 mins after APAP challenge. Format: functional, organism-based. In outline: (§2)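 C57Bl6 mice given a single 500 mg/kg APAP dose, with test agent at 30 mg/kg; surviving mice sacrificed 24 h later, blood and liver collected. Endpoints: serum AST/ALT, liver H&E histology, hepatic Ugt1a1/Ugt2b1/Sult1a1 mRNA, hepatic GSH, SOD activity and MDA, and plasma APAP, APAP-glucuronide and APAP-sulfate by LC–MS/MS. Mean ± SEM, 5–8 animals per group.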

Assay [7] concerns Mus musculus. The assay is described as follows: Hepatoprotective activity against APAP-induced acute liver injury in C57BL/6N mouse assessed as reduction in plasma ALT levels at 30 mg/kg, po administered 45 mins after APAP challenge. Format: functional, organism-based. The essentials: as §2
For assay [8], the system named is Mus musculus. As to the kind of experiment: Hepatoprotective activity against APAP-induced acute liver injury in C57BL/6N mouse assessed as reduction in liver necrosis at 30 mg/kg, po administered 45 mins after APAP challenge by H and E staining based microscopic method. Format: functional, organism-based. The essentials: as §2
The test system of assay [9] is Mus musculus. The assay is described as follows: Hepatoprotective activity against APAP-induced acute liver injury in C57BL/6N mouse assessed as upregulation of UGT2B1 mRNA levels at 30 mg/kg, po administered 45 mins after APAP challenge. It counts as functional, organism-based. In outline: as §2
Assay [10] relates to Mus musculus. As to the kind of experiment: Hepatoprotective activity against APAP-induced acute liver injury in C57BL/6N mouse assessed as increase in GSH levels at 30 mg/kg, po administered 45 mins after APAP challenge. Format: functional, organism-based. The essentials: as §2
Assay [11] has as its system Mus musculus. The assay is described as follows: Hepatoprotective activity against APAP-induced acute liver injury in C57BL/6N mouse assessed as increase in SOD levels at 30 mg/kg, po administered 45 mins after APAP challenge. It counts as functional, organism-based. The essentials: as §2
For assay [12], the system named is Mus musculus. As to the kind of experiment: Hepatoprotective activity against APAP-induced acute liver injury in C57BL/6N mouse assessed as reduction in lipid peroxidation by measuring MDA levels at 30 mg/kg, po administered 45 mins after APAP challenge. Format: functional, organism-based. The essentials:
as §2

Assay [13] deals with Mus musculus. The assay is described as follows: Hepatoprotective activity against APAP-induced acute liver injury in C57BL/6N mouse assessed as increase in APAP metabolism by measuring increase in APAP-sulfate level at 30 mg/kg, po administered 45 min after APAP challenge by LC-MS/MS analysis. Format: functional, organism-based. In outline: as §2
The test system of assay [14] is Mus musculus. As to the kind of experiment: In-vivo agonist activity at FXR in C57BL/6N N mouse assessed as upregulation of SHP mRNA level at 10 mg/kg, ip dosed daily […] for 3 days by RT-PCR analysis. It counts as functional, organism-based. The essentials:
as §1

Assay [15] deals with Mus musculus. As to the kind of experiment: In-vivo agonist activity at FXR in C57BL/6N N mouse assessed as upregulation of BSEP mRNA level at 10 mg/kg, ip dosed daily […] for 3 days by RT-PCR analysis. It counts as functional, organism-based. In outline: as §1

The source made the active and inactive calls. The rule behind the calls is not given here.

For the compound `CC(C)c1onc(-c2c(Cl)cccc2Cl)c1COc1ccc(COc2ccc(C(=O)O)cc2)cc1`, the result in [1], in assay [2] and in assay [3] was inactive. In addition, the result with Mus musculus [4], with Mus musculus [5], with Mus musculus [6], in the assay with Mus musculus [7], in the assay on Mus musculus [8] and with Mus musculus [9] was Active. Further, the outcome with Mus musculus [10], in the assay on Mus musculus [11], with Mus musculus [12], in the assay on Mus musculus [13], with Mus musculus [14] and with Mus musculus [15] was Active.

The values are drawn from ChEMBL document CHEMBL4433207, “Novel Isoxazole Derivatives with Potent FXR Agonistic Activity Prevent Acetaminophen-Induced Liver Injury” (ACS Med Chem Lett, 2019).
